Data from ChEMBL document CHEMBL3627612, “Hirsutinolide Series Inhibit Stat3 Activity, Alter GCN1, MAP1B, Hsp105, G6PD, Vimentin, TrxR1, and Importin α-2 Expression, and Induce Antitumor Effects against Human Glioma” (J Med Chem, 2015).
pIC50: −log10 of the molar value. Values belong to the compound of their own block, whether it stands above or below them. Activity calls are given as the source filed them. No cut-off for these calls is given here.

How the values were obtained:
U-251 [1] = test: Induction of apoptosis in human U251MG cells assessed as PARP level at 0.5 to 10 nM after 24 to 48 hrs by immunoblot analysis; format: functional, cell-based
Procedure, shortened: (§1)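 U251MG human glioma cells (RPMI or DMEM, 10% FBS, 1% nonessential amino acids) treated for 24 or 48 h, with paclitaxel or staurosporine run alongside. Whole-cell lysates were prepared and analysed by SDS-PAGE and immunoblotting, probing for PARP and caspase 3 cleavage as apoptosis markers.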

U-251 [2] = test: Induction of apoptosis in human U251MG cells assessed as cleaved caspase 3 level at 0.5 to 10 nM after 24 to 48 hrs by immunoblot analysis; format: functional, cell-based; procedure, shortened: as §1
U-251 [3] = test: Effect on SOCS3 expression in human U251MG cells at 5 uM after 0.5 to 24 hrs by immunoblot analysis; format: functional, cell-based
Procedure, shortened: (§2)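 U251MG cells treated with 5 μM compound for 0–24 h; whole-cell lysates of equal total protein immunoblotted. Controls were 0.025% DMSO-treated cells. Representative of 2–4 independent determinations.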

NIH3T3 [4] = test: Modulation of EGF-induced Stat5 phosphorylation in mouse NIH3T3 cells expressing human EGFR at 5 uM preincubated for 3 hrs followed by stimulation with 1 ug/ml EGF for 12 mins by immunoblot analysis; format: cell-based
Procedure, shortened: (§3)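 Whole-cell lysates of equal total protein from NIH3T3/hEGFR fibroblasts, pretreated with or without 5 μM compound (control 0.025% DMSO) for 3 h, then stimulated with 1 μg/ml EGF for 12 min. SDS-PAGE immunoblotting for pStat1/Stat1 and pStat5/Stat5 with β-actin or GAPDH loading controls. Representative of 2–4 independent determinations.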

[5] = target: RAC-alpha serine/threonine-protein kinase (Homo sapiens) (UniProt P31749); test: Modulation of Akt phosphorylation in human U251MG cells at 5 uM after 0.5 to 24 hrs by immunoblot analysis; format: cell-based; conditions: U-251; procedure, shortened: as §2
MDA-MB-231 [6] = test: Antiproliferative activity against human MDA-MB-231 cells for 72 hrs by cyquant assay; format: functional, cell-based; conditions: MDA-MB-231, 72 h
Procedure, shortened: (§4)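 CyQuant proliferation assay after 72 h compound exposure of cultured cells; relative viability normalized to DMSO-treated control; IC50 values derived. Glioma lines grown in RPMI or DMEM with 10% FBS and 1% nonessential amino acids.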

MDA-MB-231 [7] = test: Antiproliferative activity against human MDA-MB-231 cells at 5 uM for 72 hrs by cyquant assay; format: functional, cell-based
[8] = target: Signal transducer and activator of transcription 3 (Mus musculus) (UniProt P42227); test: Inhibition of Stat3 dimer DNA binding activity in EGF-stimulated mouse NIH3T3 nuclear extract expressing human EGFR assessed as residual activity at 5 uM preincubated for 30 mins followed by addition of radiolabeled probe hSIE for 30 mins by EMSA
[9] = Cytotoxicity against mouse NIH/3T3 cells at 5uM after 72 hrs by cyquant cells; format: cell-based; conditions: nih3t3, 72 h; procedure, shortened: as §4
[10] = target: T1, Signal transducer and activator of transcription 1/ 3 (Mus musculus) (UniProt P42227+P42225); test: Inhibition of Stat1:Stat3 dimer DNA binding activity in EGF-stimulated mouse NIH3T3 nuclear extract expressing human EGFR assessed as residual activity at 5 uM preincubated for 30 mins followed by addition of radiolabeled probe hSIE for 30 mins by EMSA; format: cell-free
[11] = target: T2, Signal transducer and activator of transcription 1 (Mus musculus) (UniProt P42225); test: Inhibition of Stat1 dimer DNA binding activity in EGF-stimulated mouse NIH3T3 nuclear extract expressing human EGFR assessed as residual activity at 5 uM preincubated for 30 mins followed by addition of radiolabeled probe hSIE for 30 mins by EMSA
T2 sequence (whole entry): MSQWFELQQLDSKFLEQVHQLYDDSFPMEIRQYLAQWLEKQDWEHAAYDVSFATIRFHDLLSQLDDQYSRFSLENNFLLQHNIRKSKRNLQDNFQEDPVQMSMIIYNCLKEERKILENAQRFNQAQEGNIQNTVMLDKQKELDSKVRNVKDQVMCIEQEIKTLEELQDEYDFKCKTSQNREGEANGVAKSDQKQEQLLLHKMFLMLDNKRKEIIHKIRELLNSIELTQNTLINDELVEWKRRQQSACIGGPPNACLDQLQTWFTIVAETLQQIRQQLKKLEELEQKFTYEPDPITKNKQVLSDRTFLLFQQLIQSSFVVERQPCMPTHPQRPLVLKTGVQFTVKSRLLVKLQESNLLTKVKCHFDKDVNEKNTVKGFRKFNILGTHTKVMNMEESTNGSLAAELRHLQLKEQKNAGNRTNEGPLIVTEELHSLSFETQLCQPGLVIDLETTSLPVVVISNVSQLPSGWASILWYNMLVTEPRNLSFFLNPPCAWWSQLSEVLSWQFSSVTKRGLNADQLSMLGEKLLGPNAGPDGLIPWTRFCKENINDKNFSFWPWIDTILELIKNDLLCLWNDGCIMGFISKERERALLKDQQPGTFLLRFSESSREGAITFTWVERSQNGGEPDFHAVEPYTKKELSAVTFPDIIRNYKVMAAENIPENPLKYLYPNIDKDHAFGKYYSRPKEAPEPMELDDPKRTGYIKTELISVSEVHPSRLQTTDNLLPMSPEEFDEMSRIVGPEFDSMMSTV

[12] = target: T2, Signal transducer and activator of transcription 1 (Mus musculus); test: Inhibition of Stat1 dimer DNA binding activity in EGF-stimulated mouse NIH3T3 nuclear extract expressing human EGFR at 5 uM preincubated for 30 mins followed by addition of radiolabeled probe hSIE for 30 mins by EMSA
U-251 [13] = test: Effect on PTP1B expression in human U251MG cells at 5 uM after 0.5 to 24 hrs by immunoblot analysis; format: functional, cell-based; procedure, shortened: as §2
SF-295 = test: Antiproliferative activity against human SF295 cells at 5 uM for 72 hrs by cyquant assay; format: functional, cell-based
[14] = Antiproliferative activity against human U373MG cells for 72 hrs by cyquant assay; format: functional, cell-based, U-373MG ATCC; conditions: U373 MG; procedure, shortened: as §4
[15] = target: T2, Signal transducer and activator of transcription 1 (Mus musculus); test: Modulation of EGF-induced Stat1 phosphorylation in mouse NIH3T3 cells expressing human EGFR at 5 uM preincubated for 3 hrs followed by stimulation with 1 ug/ml EGF for 12 mins by immunoblot analysis; format: cell-based; procedure, shortened: as §3
U-251 [16] = test: Antiproliferative activity against human U251MG cells at 5 uM for 72 hrs by cyquant assay; format: functional; procedure, shortened: as §4
[17] = target: T3, Signal transducer and activator of transcription 3 (Homo sapiens, UniProt P40763); test: Inhibition of orthovandate-induced Stat3 phosphorylation in human U251MG cells at 5 uM for 3 hrs by immunoblot analysis in presence of 10 to 300 uM orthovandate; format: cell-based; conditions: U-251
Procedure, shortened: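 U251MG cells treated with 5 μM compound for 3 h without or with 10–300 μM Na3VO4. Whole-cell lysates of equal total protein immunoblotted for pStat3 and Stat3. Controls were 0.025% DMSO. Representative of 2–4 determinations.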

[18] = target: T3, Signal transducer and activator of transcription 3; test: Inhibition of Stat3 activity in human U251MG cells assessed as phosphorylated Stat3 level at 5 uM by immunoblot analysis; format: cell-based; conditions: U-251, TDE = time-dependent effect
[19] = Cytotoxicity against mouse NIH/3T3 cells after 72 hrs by cyquant cells; format: cell-based; conditions: NIH3T3, 72 h; procedure, shortened: as §4
[20] = Antiproliferative activity against human U251MG cells for 72 hrs by cyquant assay; format: functional, cell-based; conditions: U-251, 72 h; procedure, shortened: as §4
NIH3T3 [21] = test: Inhibition of Stat5 dimer DNA binding activity in EGF-stimulated mouse NIH3T3 nuclear extract expressing human EGFR at 5 uM preincubated for 30 mins followed by addition of radiolabeled probe MGFe for 30 mins by EMSA; format: cell-free
[22] = Antiproliferative activity against human SF295 cells for 72 hrs by cyquant assay; format: functional, cell-based; conditions: SF-295, 72 h; procedure, shortened: as §4
[23] = target: Mitogen-activated protein kinase; ERK1/ERK2 (Homo sapiens) (UniProt P27361+P28482); test: Modulation of Erk1/2 phosphorylation in human U251MG cells at 5 uM after 0.5 to 24 hrs by immunoblot analysis; format: cell-based; conditions: U-251
Procedure, shortened: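 U251MG glioma cells (RPMI or DMEM, 10% FBS, 1% nonessential amino acids) treated with 5 μM compound for 0–24 h; 0.025% DMSO control. Whole-cell lysates of equal total protein immunoblotted for pErk1/2, Erk1/2, pJAK2 and JAK2 with β-actin or GAPDH loading controls. Representative of 2–4 independent determinations.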

[24] = target: Mitogen-activated protein kinase 1 and 3 (ERK2 and ERK1) (Mus musculus) (UniProt P63085+Q63844); test: Modulation of EGF-induced Erk1/2 phosphorylation in mouse NIH3T3 cells expressing human EGFR at 5 uM preincubated for 3 hrs followed by stimulation with 1 ug/ml EGF for 12 mins by immunoblot analysis; format: cell-based
Procedure, shortened: (§5)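 NIH3T3/hEGFR fibroblasts pretreated with or without 5 μM compound for 3 h, then stimulated with 1 μg/ml EGF for 12 min. Whole-cell lysates of equal total protein immunoblotted for phospho and total Stat3, Stat1, Stat5, Erk1/2. Controls were 0.025% DMSO-treated cells. Representative of 2–4 independent determinations.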

[25] = target: Signal transducer and activator of transcription 3 (Mus musculus) (UniProt P42227); test: Inhibition of Stat3 dimer DNA binding activity in mouse NIH3T3/vSrc nuclear extract at 5 uM preincubated for 30 mins followed by addition of radiolabeled probe hSIE for 30 mins by EMSA
[26] = target: Signal transducer and activator of transcription 3 (Mus musculus) (UniProt P42227); test: Inhibition of EGF-induced Stat3 phosphorylation in mouse NIH3T3 cells expressing human EGFR at 5 uM preincubated for 3 hrs followed by stimulation with 1 ug/ml EGF for 12 mins by immunoblot analysis; format: cell-based; procedure, shortened: as §5
[27] = target: T1, Signal transducer and activator of transcription 1/ 3 (Mus musculus); conditions: NIH3T3, 5 uM
[28] = target: T3, Signal transducer and activator of transcription 3; conditions: U-251, 5 uM
[29] = target: T3, Signal transducer and activator of transcription 3; test: Inhibition of Stat3 activity in human U251MG cells assessed as phosphorylated Stat3 level after 2 hrs by immunoblot analysis; format: cell-based; conditions: U-251
Procedure, shortened: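 U251MG cells treated with 5 μM compound for 0–24 h, or with 0–5 μM for 2 h. Whole-cell lysates immunoblotted for pStat3, Stat3, GAPDH. Control was 0.025% DMSO-treated cells.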

[30] = target: Signal transducer and activator of transcription 3 (Mus musculus) (UniProt P42227); conditions: NIH3T3, 5 uM
U-251 [31] = test: Induction of apoptosis in human U251MG cells assessed as cleaved caspase-3 level at […] after 24 to 48 hrs by immunoblot analysis; format: functional, cell-based
U-251 [32] = test: Induction of apoptosis in human U251MG cells assessed as PARP level at […] after 24 to 48 hrs by immunoblot analysis; format: functional, cell-based
U-251 [33] = test: Antimitotic activity in human U251MG cells assessed as defect in sister chromatid segragation at 0.1 uM after 15 hrs confocal microscopic analysis; format: functional, cell-based
Procedure, shortened: (§6)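 U251MG on coverslips synchronized by double thymidine block (2 mM), released 9 h, treated 15 h (8 μM; paclitaxel 100 nM). Fixed 4% paraformaldehyde, digitonin-permeabilized, BSA-blocked, stained for β-tubulin and MAP1B with DAPI counterstain; chromatid structure and segregation scored by confocal microscopy.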

U-251 [34] = test: Antimitotic activity in human U251MG cells assessed as defect in chromatid structure at 0.1 uM after 15 hrs confocal microscopic analysis; format: functional, cell-based; procedure, shortened: as §6

T3 sequence (P40763 whole entry): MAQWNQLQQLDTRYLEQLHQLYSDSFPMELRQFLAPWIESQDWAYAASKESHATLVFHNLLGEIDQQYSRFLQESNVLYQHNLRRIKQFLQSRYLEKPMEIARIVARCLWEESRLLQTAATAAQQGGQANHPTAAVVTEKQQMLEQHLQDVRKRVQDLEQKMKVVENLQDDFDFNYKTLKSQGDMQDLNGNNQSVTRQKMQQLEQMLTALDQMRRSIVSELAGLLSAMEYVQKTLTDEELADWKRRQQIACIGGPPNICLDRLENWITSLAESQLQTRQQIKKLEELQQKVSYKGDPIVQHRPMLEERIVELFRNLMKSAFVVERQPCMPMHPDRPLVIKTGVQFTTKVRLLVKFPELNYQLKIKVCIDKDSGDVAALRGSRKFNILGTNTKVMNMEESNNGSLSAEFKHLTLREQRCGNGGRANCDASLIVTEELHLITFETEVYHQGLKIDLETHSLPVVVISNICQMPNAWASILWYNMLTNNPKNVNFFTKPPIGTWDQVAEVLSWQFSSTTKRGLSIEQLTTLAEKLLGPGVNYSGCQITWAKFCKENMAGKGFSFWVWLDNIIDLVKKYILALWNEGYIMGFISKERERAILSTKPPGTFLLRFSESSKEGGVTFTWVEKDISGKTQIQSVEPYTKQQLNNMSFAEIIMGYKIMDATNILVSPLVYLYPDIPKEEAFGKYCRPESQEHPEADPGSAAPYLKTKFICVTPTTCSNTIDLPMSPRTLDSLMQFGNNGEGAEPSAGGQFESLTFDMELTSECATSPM
Sequence of Signal transducer and activator of transcription 3 (Mus musculus) (P42227 whole entry): as the sequence (P40763 whole entry) above, with E760D counted along it
Sequence of RAC-alpha serine/threonine-protein kinase (Homo sapiens) (P31749 whole entry): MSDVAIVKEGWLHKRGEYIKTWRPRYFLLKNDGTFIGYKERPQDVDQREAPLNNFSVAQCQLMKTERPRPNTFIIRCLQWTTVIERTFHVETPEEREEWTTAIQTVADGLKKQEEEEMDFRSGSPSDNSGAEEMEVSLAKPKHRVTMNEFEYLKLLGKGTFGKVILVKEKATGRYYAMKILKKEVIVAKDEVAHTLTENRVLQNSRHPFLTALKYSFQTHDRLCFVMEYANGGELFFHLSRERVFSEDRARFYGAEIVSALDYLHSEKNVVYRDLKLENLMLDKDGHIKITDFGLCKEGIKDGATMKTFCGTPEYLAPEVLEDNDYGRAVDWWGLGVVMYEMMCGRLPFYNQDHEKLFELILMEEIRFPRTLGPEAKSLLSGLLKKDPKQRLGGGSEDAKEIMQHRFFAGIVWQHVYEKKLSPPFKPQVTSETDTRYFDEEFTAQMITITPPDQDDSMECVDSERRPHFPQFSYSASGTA
Sequence of Mitogen-activated protein kinase; ERK1/ERK2 (Homo sapiens) (P27361 whole entry, looked up): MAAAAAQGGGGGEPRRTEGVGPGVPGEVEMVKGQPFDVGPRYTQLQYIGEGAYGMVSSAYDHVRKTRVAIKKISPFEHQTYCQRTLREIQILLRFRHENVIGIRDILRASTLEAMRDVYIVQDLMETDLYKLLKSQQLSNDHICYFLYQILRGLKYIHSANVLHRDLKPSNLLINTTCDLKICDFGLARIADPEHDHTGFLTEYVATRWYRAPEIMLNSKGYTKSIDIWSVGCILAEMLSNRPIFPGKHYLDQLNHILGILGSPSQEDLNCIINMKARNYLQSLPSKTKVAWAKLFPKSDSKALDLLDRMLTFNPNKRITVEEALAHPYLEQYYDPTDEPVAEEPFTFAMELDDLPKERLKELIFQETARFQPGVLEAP
Sequence of Mitogen-activated protein kinase; ERK1/ERK2 (Homo sapiens) (P28482 whole entry, looked up): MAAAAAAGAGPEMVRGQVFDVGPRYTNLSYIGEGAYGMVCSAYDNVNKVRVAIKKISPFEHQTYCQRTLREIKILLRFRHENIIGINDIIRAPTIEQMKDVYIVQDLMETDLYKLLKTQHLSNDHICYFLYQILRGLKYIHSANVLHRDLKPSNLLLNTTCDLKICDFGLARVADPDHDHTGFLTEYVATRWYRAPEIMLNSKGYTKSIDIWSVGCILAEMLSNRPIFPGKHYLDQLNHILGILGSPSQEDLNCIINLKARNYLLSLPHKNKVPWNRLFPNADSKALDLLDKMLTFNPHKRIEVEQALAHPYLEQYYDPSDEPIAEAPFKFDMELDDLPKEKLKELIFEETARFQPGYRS
Sequence of Mitogen-activated protein kinase 1 and 3 (ERK2 and ERK1) (Mus musculus) (P63085 whole entry, looked up): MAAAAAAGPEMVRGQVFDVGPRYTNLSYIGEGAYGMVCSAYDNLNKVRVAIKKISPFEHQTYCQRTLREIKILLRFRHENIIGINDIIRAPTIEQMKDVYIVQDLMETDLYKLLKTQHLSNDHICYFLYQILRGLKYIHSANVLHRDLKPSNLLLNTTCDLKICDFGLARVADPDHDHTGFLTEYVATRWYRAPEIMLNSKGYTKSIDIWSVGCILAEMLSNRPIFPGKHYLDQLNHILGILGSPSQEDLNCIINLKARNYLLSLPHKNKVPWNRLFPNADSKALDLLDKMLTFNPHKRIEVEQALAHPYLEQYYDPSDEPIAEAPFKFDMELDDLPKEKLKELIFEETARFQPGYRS
Sequence of Mitogen-activated protein kinase 1 and 3 (ERK2 and ERK1) (Mus musculus) (Q63844 whole entry, looked up): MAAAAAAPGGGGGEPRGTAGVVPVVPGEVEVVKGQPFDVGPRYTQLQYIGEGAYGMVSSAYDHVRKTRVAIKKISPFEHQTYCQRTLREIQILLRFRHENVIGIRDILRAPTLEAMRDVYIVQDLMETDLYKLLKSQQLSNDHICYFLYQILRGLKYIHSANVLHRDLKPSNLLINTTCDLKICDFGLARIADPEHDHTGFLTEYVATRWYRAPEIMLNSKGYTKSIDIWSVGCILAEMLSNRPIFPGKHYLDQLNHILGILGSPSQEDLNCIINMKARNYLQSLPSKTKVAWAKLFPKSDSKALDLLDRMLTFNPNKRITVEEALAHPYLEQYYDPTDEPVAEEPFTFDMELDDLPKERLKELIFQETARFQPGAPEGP

Compound: CN[C@@H]1C[C@H]2O[C@@](C)([C@@H]1OC)n1c3ccccc3c3c4c(c5c6ccccc6n2c5c31)C(=O)NC4
Activity (U-251 [1]): Active
Activity (U-251 [2]): Active

Activity [5]: inactive
pIC50 (MDA-MB-231 [6]): 5.13
Activity [8]: 47%
Activity [10]: 61%
Activity [11]: 60%
inhibition [12]: inactive
inhibition [15]: inactive
inhibition [17]: Active
inhibition [18]: tde
inhibition (NIH3T3 [21]): inactive
Activity [23]: inactive
inhibition [24]: inactive
inhibition [25]: Active
inhibition [26]: Active
Compound: C/C=C(/C)C(=O)O[C@H]1C[C@@H](C)[C@]2(O)CC[C@](C)(/C=C3/OC(=O)C(COC(C)=O)=C31)O2
Activity (U-251 [3]): inactive
inhibition (NIH3T3 [4]): inactive
inhibition (MDA-MB-231 [7]): Active
Activity [9]: Toxic
Activity (U-251 [13]): inactive
inhibition (SF-295): Active
pIC50 [14]: 4.98
inhibition (U-251 [16]): Active
pIC50 [19]: 4.93
pIC50 [20]: 5.48
pIC50 [22]: 5.07

inhibition [27]: Active
inhibition [28]: inactive
inhibition [29]: Dose-dependent effect
inhibition [12]: Active
inhibition [30]: Active
inhibition [25]: Active
Compound: CC(C)=CCC/C(C)=C/C(=O)OCC1=C2/C(=C\[C@@]3(C)CC[C@](O)(O3)[C@H](C)C[C@@H]2O)OC1=O
inhibition (U-251 [16]): Active
pIC50 [19]: < 5.30
pIC50 [20]: 6.00

Compound: CC(=O)O[C@H]1C(=O)[C@@]2(C)[C@H]([C@H](OC(=O)c3ccccc3)[C@]3(O)C[C@H](OC(=O)[C@H](O)[C@@H](NC(=O)c4ccccc4)c4ccccc4)C(C)=C1C3(C)C)[C@]1(OC(C)=O)CO[C@@H]1C[C@@H]2O
Activity (U-251 [31]): Active
Activity (U-251 [32]): Active
Activity (U-251 [33]): Active
Activity (U-251 [34]): Active
